# Results from ChEMBL document CHEMBL1833964, “Synthesis, structure-activity relationship and in vitro biological evaluation of N-arylethyl isoquinoline derivatives as Coxsackievirus B3 inhibitors” (Bioorg Med Chem Lett, 2011).
# Tests used:
# [1] = Selectivity index, ratio of TC50 for african green monkey vero cells to IC50 for Coxsackievirus B3; format: toxicity, cell-based; conditions: read-out: Selectivity Index
# Procedure, shortened: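 Selectivity index is TC50 divided by IC50. TC50 is from 48 h CPE monitoring of compound-treated uninfected Vero monolayers. IC50 is from CPE scoring at 4+ virus control in Vero cells infected with 100 TCID50 CVB3 and kept in MEM with 2% FBS. Both values came from Reed and Muench analysis, in triplicate experiments.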
# [2] = Selectivity index, ratio of TC50 for african green monkey vero cells to IC50 for Enterovirus 71; format: toxicity, cell-based; conditions: read-out: Selectivity Index
# [3] = Cytotoxicity against african green monkey Vero cells infected with Enterovirus 71 assessed as growth inhibition after 48 hrs by Reed-Muench analysis; format: cell-based; conditions: chlorocebus sabaeus, read-out: TC50
# Procedure, shortened: (§1)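 Vero cells plated at 2.5 × 10^4 per well and grown 24 h to a monolayer, then exposed to a range of test compound concentrations for 48 h at 37 °C. Cell damage was monitored as CPE, and TC50 came from Reed and Muench analysis. Each experiment was run three times.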
# [4] = test system: Enterovirus A71; assay: Antiviral activity against Enterovirus 71 infected in african green monkey vero cells assessed as inhibition of viral replication by Reed-Muench analysis; format: functional, organism-based; conditions: Enterovirus A
# [5] = test system: Coxsackievirus B3; assay: Antiviral activity against Coxsackievirus B3 infected in african green monkey vero cells assessed as inhibition of viral replication by Reed-Muench analysis; format: functional, organism-based; conditions: Enterovirus B
# Procedure, shortened: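 Vero monolayers infected with 100 TCID50 CVB3, then kept in maintenance medium (MEM plus 2% FBS) with or without test compound at various concentrations. Viral CPE was scored once the virus control reached 4+. The 50% inhibitory concentration came from Reed and Muench analysis. Three independent experiments.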
# [6] = Cytotoxicity against african green monkey Vero cells infected with Coxsackievirus B3 assessed as growth inhibition after 48 hrs by Reed-Muench analysis; format: cell-based; conditions: chlorocebus sabaeus, read-out: TC50; procedure, shortened: as §1
Structure (SMILES),selectivity ratio [1],selectivity ratio [2],CC50 at 48 h [3] [µM],IC50 [4] [µM],IC50 [5] [µM],CC50 at 48 h [6] [µM]
Oc1ccc2cc[n+](CCc3ccccc3)cc2c1,15.6,3.5,534,152,25,389
COc1ccc2cc[n+](CCc3ccccc3)cc2c1O,3.9,–,–,–,91.1,352
COc1ccc2cc[n+](CCc3ccccc3C)cc2c1O,–,–,–,–,> 337,584
COc1ccc(CC[n+]2ccc3ccc(OC)c(O)c3c2)cc1,–,–,–,–,> 107,464
COc1ccc2cc[n+](CCc3ccccc3)cc2c1OC,2.8,–,–,–,209,584
COc1cc2cc[n+](CCc3ccccc3)cc2cc1OC,–,–,–,–,> 337,1010
COc1ccc2cc[n+](CCc3ccc(F)cc3)cc2c1OC,–,–,–,–,> 320,1380
COc1ccc(CC[n+]2ccc3ccc(OC)c(OC)c3c2)cc1,–,–,–,–,> 11.4,49.5
c1ccc(CC[n+]2ccc3ccc4c(c3c2)OCO4)cc1,26.8,9,820,91.1,30.4,815
Fc1ccc(CC[n+]2ccc3ccc4c(c3c2)OCO4)cc1,–,9.2,420,45.8,> 335,581
COc1cc2cc[n+](CCc3ccc(F)cc3)cc2cc1OC,–,8.1,864,107,> 320,665
COc1cc2cc[n+](CCc3ccccc3F)cc2cc1OC,–,–,–,–,> 53.3,206
COc1cc2cc[n+](CCc3cccc(Cl)c3)cc2cc1OC,–,–,–,–,> 33.9,131
COc1cc2cc[n+](CCc3ccccc3C)cc2cc1OC,–,–,–,–,> 323,970
COc1cc2c[n+](CCc3ccccc3C)ccc2cc1O,2.1,–,–,–,112,234
COc1cc2c[n+](CCc3ccccc3F)ccc2cc1O,–,–,–,–,> 111,333
Oc1ccc2cc[n+](CCc3cccc(Cl)c3)cc2c1,–,–,–,–,> 38.6,200
Oc1ccc2cc[n+](CCc3ccc(F)cc3)cc2c1,–,–,–,–,> 336,1100
Cc1ccccc1CC[n+]1ccc2ccc(O)cc2c1,2.1,–,–,–,371,772
COc1ccccc1CC[n+]1ccc2ccc(O)cc2c1,–,–,–,–,> 352,1060
COc1cc2c[n+](CCc3ccccc3)ccc2c(OC)c1OC,–,–,–,–,> 927,2780
COc1ccc(CC[n+]2ccc3c(OC)c(OC)c(OC)cc3c2)cc1,–,–,–,–,> 10.6,46
NC(=O)c1ncn([C@@H]2O[C@H](CO)[C@@H](O)[C@H]2O)n1 [RIBAVIRIN],–,–,–,2120,910,–
